Test results: ChEMBL document CHEMBL2093137, “WHO-TDR NTD Screening”
Converted amounts (≈) assume the structure as drawn.

Assays:
[1] = WHO-TDR: Cytotoxicity; format: toxicity, cell-based; settings: human, MRC5 cells
Plasmodium falciparum K1 = assay: WHO-TDR: Malaria; format: functional, organism-based, Homo sapiens; settings: Erythrocyte
Procedure, shortened: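 Previously published standard procedures, including a reference drug as positive control, were used to screen whole Plasmodium falciparum K1 parasites inside human red blood cells. IC50 is the measure of antiplasmodial potency. The compounds were a 10,000-member diverse Life Chemicals library.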

Trypanosoma cruzi = assay: WHO-TDR: Chagas disease; format: functional, organism-based, Homo sapiens; settings: MRC5
Procedure, shortened: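 Intracellular amastigotes of the Trypanosoma cruzi Tulahuen CL2 beta-galactosidase strain, grown in MRC-5SV2 human lung fibroblast host cells, were tested in a whole-organism screen. The compounds came from a 10,000-member diverse Life Chemicals library that had been filtered for drug-likeness and reactive groups. Previously published standard procedures were followed, with a reference drug as positive control, and potency is reported as IC50.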

[2] = test system: Trypanosoma brucei brucei; assay: WHO-TDR: Human African Trypanosomiasis (HAT); format: functional, organism-based; settings: Squib-427
Procedure, shortened: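 In this whole-organism screen, the target was the bloodstream form of Trypanosoma brucei, strain Squib 427. A diverse set of 10,000 compounds from Life Chemicals, previously filtered for drug-likeness and reactive groups, was assayed by standard published procedures using reference drugs as positive controls. Each value is an IC50 for antiparasitic potency.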

Leishmania infantum = assay: WHO-TDR: Leishmaniasis; format: functional, organism-based, Mus musculus; settings: Macrophage
Procedure, shortened: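 Intracellular amastigotes of Leishmania infantum MHOM/MA(BE)/67, hosted in murine peritoneal macrophages, were exposed to compounds from a 10,000-member diverse library supplied by Life Chemicals. The library had been filtered for drug-likeness and reactive groups. The reported IC50 expresses antiparasitic potency.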

Schistosoma mansoni = assay: WHO-TDR: Schistosomiasis; format: functional; parameters: concentration or dose not given beside the values
Procedure, shortened: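 Larval and/or adult Schistosoma mansoni (Puerto Rican strain) were tested whole against 10,000 diverse compounds from Life Chemicals. The procedure was a previously published standard one, using a reference drug as positive control. Results are expressed as percent inhibition and IC50.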

Onchocerca lienalis = assay: WHO-TDR: Onchocerciasis; format: functional; parameters: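 at 12.5 µM on microfilariae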
Procedure, shortened: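 Onchocerca ochengi or Onchocerca lienalis, animal pathogens used as surrogates for the human parasite, were screened as whole microfilariae against a 10,000-compound diverse library from Life Chemicals. The reported measures of activity are percent inhibition and IC50.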

Brugia malayi = assay: WHO-TDR: Lymphatic Filariasis; format: functional; parameters: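 tested at 10 µM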
Procedure, shortened: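 Percent inhibition and IC50 describe activity against Brugia malayi microfilariae in a whole-organism screen. The screen used previously published standard procedures with reference drugs as positive controls. Compounds came from a diverse Life Chemicals library of 10,000, filtered for drug-likeness and reactive groups.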

Compound	IC50 [1] [µg/mL]	IC50 (Plasmodium falciparum K1) [µg/mL]	IC50 (Trypanosoma cruzi) [µg/mL]	IC50 [2] [µg/mL]	IC50 (Leishmania infantum) [µg/mL]	% Inhibition (Schistosoma mansoni) [%]	% Inhibition (Onchocerca lienalis) [%]	% Inhibition (Brugia malayi) [%]
C=CCn1/c(=N\C(=O)Cc2ccc(S(C)(=O)=O)cc2)sc2c(OC)ccc(OC)c21	13.2 (≈ 29.6 µM)	11.2 (≈ 25.1 µM)	4.07 (≈ 9.11 µM)	0.462 (≈ 1.03 µM)	4.34 (≈ 9.71 µM)	0	13.3	0
O=C(/C=C/c1cccs1)N(CCCN1CCOCC1)c1nc2ccccc2s1	> 13.5	10.5 (≈ 25.3 µM)	4.43 (≈ 10.7 µM)	4.37 (≈ 10.6 µM)	1.98 (≈ 4.79 µM)	0	16.32	0
COc1ccc(SCC(=O)Nc2nc(-c3ccccn3)cs2)cc1	> 10.7	> 10.7	0.356 (≈ 0.996 µM)	0.347 (≈ 0.971 µM)	> 10.7	0	86.55	0
CN(C)CCCN(C(=O)/C=C/c1ccccc1)c1nc2ccccc2s1	3.81 (≈ 10.4 µM)	1.74 (≈ 4.76 µM)	0.406 (≈ 1.11 µM)	0.35 (≈ 0.958 µM)	0.39 (≈ 1.07 µM)	100	25.05	0
Cc1ccc2sc(N(Cc3cccnc3)C(=O)CSc3ccccc3)nc2c1C	> 12.6	> 12.6	0.938 (≈ 2.24 µM)	> 12.6	> 12.6	0	0	0
O=C(CCSc1ccccc1)N(Cc1ccccn1)c1nc2ccccc2s1	> 12.2	11.3 (≈ 28 µM)	0.466 (≈ 1.15 µM)	> 12.2	> 12.2	0	11.35	0
CCN(C1CCCCC1)S(=O)(=O)c1ccc(C(=O)Nc2nnc(-c3ccco3)o2)cc1	6.19 (≈ 13.9 µM)	> 13.3	0.442 (≈ 0.994 µM)	4.32 (≈ 9.71 µM)	4.32 (≈ 9.71 µM)	0	20	0
COc1ccc(OC)c(-c2csc(NC(=O)Cc3ccc(SC)cc3)n2)c1	> 12	3.55 (≈ 8.87 µM)	0.663 (≈ 1.66 µM)	3.52 (≈ 8.79 µM)	> 12	0	11.35	0
CCCCN(C)S(=O)(=O)c1ccc(C(=O)N2CCN(c3nc4c(C)ccc(C)c4s3)CC2)cc1	> 15	> 15	> 15	> 15	0.223 (≈ 0.446 µM)	0	13.3	16.67
CN(Cc1ccco1)S(=O)(=O)c1ccc(C(=O)Nc2nnc(-c3cccs3)o2)cc1	2.5 (≈ 5.62 µM)	6.65 (≈ 15 µM)	0.456 (≈ 1.03 µM)	4.22 (≈ 9.49 µM)	> 13.3	0	0	0
O=C(Cn1c(S(=O)(=O)Cc2ccccc2)nc2ccccc21)N1CCN(c2ccccc2)CC1	> 14.2	10.9 (≈ 22.9 µM)	> 14.2	> 14.2	0.461 (≈ 0.971 µM)	0	11.35	0
CCCn1/c(=N/C(=O)C2=COCCO2)sc2c(C)ccc(OC)c21	> 10.5	3.18 (≈ 9.13 µM)	0.89 (≈ 2.55 µM)	> 10.5	> 10.5	0	20	0
Cc1ccc(C)c(-c2csc(NC(=O)CCCS(=O)(=O)c3ccc(F)cc3)n2)c1	0.999 (≈ 2.31 µM)	9.42 (≈ 21.8 µM)	0.588 (≈ 1.36 µM)	4.2 (≈ 9.71 µM)	> 13	0	12.34	0
CCN(C1CCCCC1)S(=O)(=O)c1ccc(C(=O)Nc2nnc(-c3ccccc3)o2)cc1	1.61 (≈ 3.54 µM)	> 13.6	0.431 (≈ 0.948 µM)	0.528 (≈ 1.16 µM)	> 13.6	0	53.3	0
Cc1ccc(S(=O)(=O)N2CCCc3cc(NC(=O)Oc4ccccc4)ccc32)cc1	1.76 (≈ 4.17 µM)	> 12.7	> 12.7	0.415 (≈ 0.982 µM)	> 12.7	0	0	0
Cc1ccccc1Cn1cc(C(=O)Nc2cccc(Br)c2)ccc1=O	9.51 (≈ 23.9 µM)	> 11.9	0.553 (≈ 1.39 µM)	3.86 (≈ 9.71 µM)	> 11.9	0	26.7	0
O=C(CCCS(=O)(=O)c1ccc(F)cc1)Nc1nc2c(s1)CSc1ccccc1-2	> 13.5	6 (≈ 13.4 µM)	5.29 (≈ 11.8 µM)	4.36 (≈ 9.71 µM)	> 13.5	100	66.33	0
CS(=O)(=O)c1ccc(CC(=O)Nc2nc(-c3ccc(Cl)s3)cs2)cc1	1.53 (≈ 3.7 µM)	> 12.4	0.575 (≈ 1.39 µM)	> 12.4	4.01 (≈ 9.71 µM)	0	11.35	0
O=C(COc1ccc(Cl)cc1Cl)N(Cc1ccccn1)c1nc2ccccc2s1	> 13.3	> 13.3	0.863 (≈ 1.94 µM)	> 13.3	4.32 (≈ 9.71 µM)	0	0	0
CCOc1ccc2nc(N(Cc3cccnc3)C(=O)CSc3ccc(F)cc3)sc2c1	> 13.6	11 (≈ 24.2 µM)	0.223 (≈ 0.492 µM)	> 13.6	> 13.6	0	26.7	0
CC(C)S(=O)(=O)c1ccc(C(=O)Nc2ccccc2-c2nc3ccccc3[nH]2)cc1	> 12.6	> 12.6	> 12.6	> 12.6	0.407 (≈ 0.97 µM)	0	13.3	0
CCN(CC)CCSc1ccc(-c2ccc(Cl)cc2)nn1	> 9.66	0.368 (≈ 1.14 µM)	> 9.66	> 9.66	> 9.66	0	0	0
